Source: publication PMC3818134 (Clinical cancer research : an official journal of the …, 2013)

Experiments:
RD cells = experiment: GI50; format: cell-based, human; conditions: RD cells with NRAS mutation
In short: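 RD cells in DMEM with 10% FBS at 37°C, 5% CO2. Compounds prepared as 10mM stocks, then diluted in medium. MTS read-out after 72hr continuous exposure; GI₅₀ = concentration giving 50% inhibition of proliferation. Isobologram: GI₅₀ of each single agent, plus GI₅₀ of one agent at several fixed sub-GI₅₀ concentrations of the other. These are plotted on the axes, with a diagonal line as theoretical additivity.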

[1] = system: stable p110α KD and control (CONSH) cell lines (RH30, RMS-1, RD, RMS-YM); experiment: MTS growth inhibition in paired CONSH and stable p110α KD lines; format: cell-based, human; conditions: MTS growth inhibition curves, 72hr exposure
In short: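 Lines were transduced with lentiviral PIK3CA or control shRNA at MOI 10 with polybrene (4μg/ml). Puromycin selection (2.5μg/ml) ran from day 2, and stable lines were derived over about 4 weeks. Cells were grown in DMEM with 10% FBS at 37°C, 5% CO2. MTS growth inhibition curves were run after 72hr continuous exposure to the test compound, diluted from 10mM stock.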

pSer473AKT in RD cells = experiment: Western immunoblot biomarker time course in RD cells; format: cell-based, human; conditions: 0.5× and 1.0× GI50 concentrations, 48hr time course
In short: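 RD cells (DMEM, 10% FBS, 37°C, 5% CO2) treated with test compounds singly or combined; protein extracted at time points over 48 hr. Lysates BCA-quantified, 10 μg on Bis-Tris or Tris-Acetate gels, PVDF transfer, primary 1:1,000 overnight 4°C, HRP secondary 1:10,000 2 h RT, ECL Plus, phosphorimager quantitation. Control and treated loaded side by side; treated/control phospho-levels given as % of time 0.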

[2] = Plasma and tumor pharmacokinetics; format: in vivo, mice; conditions: for plasma level 16hrs following treatment: 10mg/kg p.o., mice bearing RD xenografts; for plasma concentrations when administered alone: AZD8055 compared with NVP-BEZ235
In short: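 Female 6-8 week athymic nude (Ncr) mice carried subcutaneous RD xenografts (5 × 10⁶ cells, 25% matrigel). Oral dosing at 0.1mL/10g: MEK inhibitor 10mg/kg in 10% DMSO water; TORC1/2 inhibitor 10 or 20mg/kg in acidified water; PI3K/mTOR inhibitor 25mg/kg in 10% NMP/90% PEG300. Given alone or combined. Plasma and tumors were sampled at various times (n=3), or 3hrs after the final daily dose (19-22 days). Analysed by LC-MS/MS with MRM.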

MEK1/2 = conditions: read-out: IC50 concentration for MEK1/2; cited from earlier work
pERK1/2 in RD cells = experiment: Western immunoblot biomarker time course in RD cells; format: cell-based, human; conditions: 0.5× and 1.0× GI50 concentrations, 48hr time course
In short: (§1)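 RD cells (DMEM, 10% FBS, 37°C) were treated with single agents or the combination at 0.5× and 1.0× GI₅₀ concentrations and sampled at time points up to 48h. Lysates (10μg) were run on Bis-Tris/Tris-Acetate gels and transferred to PVDF. Primary antibody 1:1,000 overnight at 4°C; HRP secondary 1:10,000 for 2h at room temperature; ECL Plus detection. PhosphorImager quantitation; treated/control levels expressed as % of time 0.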

[3] = system: pS6 in RD xenograft tumors; experiment: Tumor PD biomarker, MSD immunoassay; format: in vivo, mice; conditions: RD xenografts, end of therapeutic study
In short: (§2)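 Female 6-8-week athymic nude (Ncr) mice bore subcutaneous flank RD xenografts (5 × 10⁶ cells in 25% matrigel). Once tumors reached ≈5 mm (n=6/group), mice received daily oral dosing for 19-22 days, alone or combined, with vehicle controls: MEK inhibitor 10mg/kg (10% DMSO water), TORC1/2 inhibitor 10 or 20mg/kg (acidified water), PI3K/mTOR inhibitor 25mg/kg (10% NMP/90% PEG300). Tumors were excised and snap-frozen at termination. MSD electrochemiluminescence gave phospho/total ratios in 10μg lysate.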

pS6 in RD cells = experiment: Western immunoblot biomarker time course in RD cells; format: cell-based, human; conditions: 0.5× and 1.0× GI50 concentrations, 48hr time course
In short: as §1

[4] = system: pAKT (Ser473) in RD xenograft tumors; experiment: Tumor PD biomarker, MSD immunoassay; format: in vivo, mice; conditions: RD xenografts, end of therapeutic study
In short: as §2

[5] = system: pERK in RD xenograft tumors; experiment: Tumor PD biomarker, MSD immunoassay; format: in vivo, mice; conditions: RD xenografts, end of therapeutic study
In short: as §2

p110α = experiment: PI3K isoform inhibition profile, p110α versus other isoforms; format: biochemical; conditions: Suppl Fig S4A
PI3K/mTORC1/2 = conditions: cited from earlier work
mTor = conditions: cited from earlier work
p110β = experiment: PI3K isoform inhibition profile, p110β versus p110α; format: biochemical; conditions: Suppl Fig S4A
[6] = 10mg/kg p.o. each, versus alone

Structure (SMILES) | plasma concentration range in combination with AZD6244 versus alone ([2]; 3hrs following the final dose) | plasma concentrations when administered alone ([2]; 3hrs following the final dose) | single-agent sensitivity of RD cells (RD cells) | sensitivity of stable p110α KD lines compared with CONSH counterparts [1] | plasma level 16hrs following treatment [2] | pERK levels (pERK1/2 in RD cells) | change of tumor S6 phosphorylation [3] | change of tumor AKT phosphorylation [4] | further results
Cn1cnc2c(F)c(Nc3ccc(Br)cc3Cl)c(C(=O)NOCCO)cc21 [AZD6244] |  |  | relatively resistant | only the RMS-1 KD line (lacking both p110α and p110δ) exhibited significantly enhanced sensitivity | close to, or below, the limit of detection | ablated pERK levels at all time points and both concentrations |  |  | pSer473AKT levels (pSer473AKT in RD cells): increased p^Ser473AKT levels; elimination phase in combination with AZD8055 [2, 6]: extended; peak plasma concentrations in combination with AZD8055 [2, 6]: reduced; plasma AZD6244 concentrations in combination with NVP-BEZ235 ([2]; 3hrs following the final dose): reduced plasma concentrations of AZD6244 to a similar extent as AZD8055; IC50 (MEK1/2): 0.014 µM
Nc1cc(C(F)(F)F)c(-c2cc(N3CCOCC3)nc(N3CCOCC3)n2)cn1 [BMK120] |  |  |  | No differences in sensitivity |  |  |  |  | selectivity for p110α versus the other isoforms (p110α): modestly selective for p110α versus the other isoforms
Cc1cc(C(C)Nc2ccccc2)c2nc(N3CCOCC3)cc(=O)n2c1 (stereo not drawn) [TGX221] |  |  |  | only the RMS-1 stable KD cell line, with minimal p110α and δ expression, showed increased sensitivity |  |  |  |  | selectivity for p110β versus p110α (p110β): 78 fold
FC(F)c1nc2ccccc2n1-c1nc(N2CCOCC2)nc(N2CCOCC2)n1 [ZSTK474] |  |  |  | increased sensitivity |  |  |  |  | IC50 (mTor; read-out: IC50 against mTor): 0.377 µM

Further lines, with some results ahead:

plasma concentration range in combination with AZD6244 versus alone ([2]; 3hrs following the final dose) | plasma concentrations when administered alone ([2]; 3hrs following the final dose) | Structure (SMILES) | single-agent sensitivity of RD cells (RD cells) | sensitivity of stable p110α KD lines compared with CONSH counterparts [1] | plasma level 16hrs following treatment [2] | pERK levels (pERK1/2 in RD cells) | change of tumor S6 phosphorylation [3] | change of tumor AKT phosphorylation [4] | further results
increased | in the same range | COc1ccc(-c2ccc3c(N4CCOC[C@@H]4C)nc(N4CCOC[C@@H]4C)nc3n2)cc1CO [AZD8055] | relatively resistant | more sensitive to mTOR inhibition than their CONSH counterparts | close to, or below, the limit of detection | increased pERK levels | equally efficient in reducing AKT and S6 phosphorylation | equally efficient in reducing AKT and S6 phosphorylation | pS6 levels / inhibition of S6 phosphorylation (pS6 in RD cells): concentration dependent; plasma and tumor levels in combination with AZD6244 [2, 6]: higher; change of tumor pERK levels [5]: increased pERK levels to a greater extent than NVP-BEZ235
increased | in the same range | Cn1c(=O)n(-c2ccc(C(C)(C)C#N)cc2)c2c3cc(-c4cnc5ccccc5c4)ccc3ncc21 [NVP-BEZ235] |  | more sensitive to mTOR inhibition than their CONSH counterparts |  |  | equally efficient in reducing AKT and S6 phosphorylation | equally efficient in reducing AKT and S6 phosphorylation | concentrations at which it is a dual PI3K/mTORC1/2 inhibitor (PI3K/mTORC1/2): above 500 nM; concentrations at which it predominantly inhibits mTOR (mTor): less than 100 nM
